Measured values as given in PMC6706283 (Bioorganic & medicinal chemistry, 2019).
Entries after “also recorded” stand apart in the source; their conditions may differ. Like-named read-outs stand apart in the source and are kept apart here.

What was measured:
[1] = biological target: T1, PAR2 (Homo sapiens, UniProt P55085); assay: PAR2; format: cell-based; settings: parmodulins 10 μM, vorapaxar 0.316 μM; SLIGKV-NH2 3.16 μM
T1 sequence (P55085 26-397): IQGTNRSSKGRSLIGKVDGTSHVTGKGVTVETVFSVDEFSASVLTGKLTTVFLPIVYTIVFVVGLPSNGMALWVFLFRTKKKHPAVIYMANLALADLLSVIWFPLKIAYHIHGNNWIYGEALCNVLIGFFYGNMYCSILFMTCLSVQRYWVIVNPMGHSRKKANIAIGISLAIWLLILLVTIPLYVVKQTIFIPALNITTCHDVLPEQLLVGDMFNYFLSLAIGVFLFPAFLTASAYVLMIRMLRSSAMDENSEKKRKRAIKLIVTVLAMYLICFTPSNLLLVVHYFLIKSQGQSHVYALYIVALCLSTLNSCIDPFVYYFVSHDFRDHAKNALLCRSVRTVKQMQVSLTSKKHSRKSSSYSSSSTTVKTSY
Summary of the method: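 Intracellular Ca2+ mobilization assay in EA.hy926 endothelial cells. Cells were pretreated with test compound (10 µM) or reference antagonist (0.316 µM), then stimulated with PAR2 agonist SLIGKV-NH2 (3.16 µM). A parallel run stimulated with PAR1 agonist TFLLRN-NH2 at 3.16 µM.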

[2] = human liver microsome stability; format: in vitro ADME; settings: 1 h
[3] = tested on: human washed platelets; assay: human platelet aggregation assay; format: cell-based; settings: parmodulin 10 μM, SFLLRN-NH2 1.5 μM
Summary of the method: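 Washed human platelets were incubated with test compound (10 µM), then stimulated with PAR1/2 agonist SFLLRN-NH2 (1.5 µM). Aggregation traces were recorded against DMSO vehicle control traces.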

[4] = tested on: tissue factor (TF) mRNA; assay: qPCR assay of TNF-α induced tissue factor expression in HUVEC; format: cell-based, human; settings: 10 μM, TNF-α 25 ng/mL added at 1 h, mRNA at 4 h
Summary of the method: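 HUVEC were treated with test compound (10 µM) at t = 0 and TNF-α (25 ng/mL) at t = 1 h. Tissue factor mRNA was quantified by qPCR at t = 4 h, n = 3. Analysis by one-way ANOVA with Bonferroni multiple-comparisons test.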

[5] = biological target: SERT (serotonin transporter) (Homo sapiens, UniProt P31645); assay: PDSP radioligand binding, SERT; settings: read-out: mean % inhibition of binding, SERT
[6] = after 5 h; cited from earlier work
[7] = biological target: T2, PAR1 (Homo sapiens, UniProt P25116); assay: intracellular calcium mobilization; format: cell-based; settings: for activity in the iCa2+ assay (in words): EA.hy926 cells, TFLLRN-NH2
T2 sequence (P25116 22-425): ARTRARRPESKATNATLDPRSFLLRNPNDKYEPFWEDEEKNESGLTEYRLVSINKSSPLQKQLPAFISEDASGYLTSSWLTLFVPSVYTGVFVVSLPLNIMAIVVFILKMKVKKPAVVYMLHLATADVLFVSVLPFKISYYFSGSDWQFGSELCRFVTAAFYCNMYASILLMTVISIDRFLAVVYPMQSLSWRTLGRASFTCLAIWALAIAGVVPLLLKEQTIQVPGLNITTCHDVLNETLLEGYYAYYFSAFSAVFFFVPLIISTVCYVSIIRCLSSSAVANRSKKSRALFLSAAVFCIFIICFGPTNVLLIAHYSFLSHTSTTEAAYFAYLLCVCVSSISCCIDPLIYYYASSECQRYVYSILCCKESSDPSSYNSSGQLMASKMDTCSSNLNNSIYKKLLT
Summary of the method: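 Adherent EA.hy926 endothelial cells in 96-well plates; intracellular Ca2+ mobilization triggered by PAR1 tethered-ligand peptide TFLLRN-NH2 (5 µM). Single-point screen: test compound at 10 µM, % inhibition from n = 4 wells unless noted, with SEM. IC50: 3 wells per concentration, curves fitted by 4-variable non-linear regression. Summary IC50 is the average of independent assays. Selectivity run used agonist at 3.16 µM.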

[8] = biological target: T2, PAR1; format: cell-based; settings: increasing concentrations of antagonist
Summary of the method: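 EA.hy926 endothelial cells; Ca2+ mobilization concentration-response curves for PAR1 agonist TFLLRN-NH2 were recorded at several increasing concentrations of test compound. Agonist efficacy was compared across antagonist levels.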

[9] = tested on: hepG2 cells; assay: cytotoxicity in hepG2 cells; format: cell-based; settings: human hepG2 cells
[10] = biological target: 5HT-5A (5-hydroxytryptamine receptor) (Homo sapiens, UniProt P47898); assay: PDSP radioligand binding, 5HT-5A; settings: read-out: mean % inhibition of binding, 5HT-5A
[11] = biological target: T2, PAR1; settings: cited from earlier work
[12] = tested on: platelets; settings: cited from earlier work
[13] = cited from earlier work

Chain of SERT (serotonin transporter) (P31645 whole entry, species assumed): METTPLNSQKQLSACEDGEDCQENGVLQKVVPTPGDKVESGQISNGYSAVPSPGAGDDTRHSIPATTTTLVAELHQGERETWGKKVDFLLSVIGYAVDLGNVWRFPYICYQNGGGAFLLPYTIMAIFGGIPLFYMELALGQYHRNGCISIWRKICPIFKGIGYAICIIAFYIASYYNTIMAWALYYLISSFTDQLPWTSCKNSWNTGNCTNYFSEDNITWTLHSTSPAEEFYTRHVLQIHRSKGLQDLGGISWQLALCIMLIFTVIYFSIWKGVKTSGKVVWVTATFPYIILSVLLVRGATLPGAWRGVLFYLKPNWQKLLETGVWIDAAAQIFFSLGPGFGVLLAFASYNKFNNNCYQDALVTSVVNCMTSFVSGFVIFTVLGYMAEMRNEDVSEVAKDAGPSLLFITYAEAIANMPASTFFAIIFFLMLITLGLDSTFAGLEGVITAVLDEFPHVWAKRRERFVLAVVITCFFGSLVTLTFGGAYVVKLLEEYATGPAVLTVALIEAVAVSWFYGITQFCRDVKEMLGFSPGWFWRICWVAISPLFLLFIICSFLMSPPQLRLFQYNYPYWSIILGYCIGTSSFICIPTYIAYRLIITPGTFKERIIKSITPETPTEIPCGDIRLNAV
Chain of 5HT-5A (5-hydroxytryptamine receptor) (P47898 whole entry, species assumed): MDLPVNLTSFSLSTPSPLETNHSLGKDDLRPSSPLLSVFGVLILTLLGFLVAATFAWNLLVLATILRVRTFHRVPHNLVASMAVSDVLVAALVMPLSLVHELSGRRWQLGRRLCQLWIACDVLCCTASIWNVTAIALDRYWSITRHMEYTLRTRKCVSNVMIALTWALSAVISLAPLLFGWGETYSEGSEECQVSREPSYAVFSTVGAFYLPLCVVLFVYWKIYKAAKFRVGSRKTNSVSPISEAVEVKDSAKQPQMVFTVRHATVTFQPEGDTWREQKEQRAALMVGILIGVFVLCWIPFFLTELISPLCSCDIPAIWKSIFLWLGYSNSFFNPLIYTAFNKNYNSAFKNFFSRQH

CCCC(=O)Nc1cccc(NC(=O)c2ccccc2Br)c1 [ML161]
PAR2 activity? [1]: None observed
Microsomal stability [2]: 99% (1 h, human)
inhibition of platelet aggregation [3]: Complete inhibition
effect on TNF-α induced TF expression (mRNA) [4]: blocked the ~3-fold increase in TF expression
inhibition at 10 µM [5]: -44%
stability in mouse plasma, % remaining [6]: 2%

O=C(Nc1cccc(NC(=O)c2ccccc2Br)c1)c1cnco1 [NRD-21, N-[3-(2-bromobenzamido)phenyl]-1,3-oxazole-5-carboxamide]
activity in the iCa2+ assay (in words) ([7]; listed as 38): very good inhibition; also recorded: much better efficacy than 39
PAR2 activity? [1]: None observed
effect on the efficacy of the PAR1 agonist TFLLRN-NH2 [8]: reduction in efficacy
inhibition of platelet aggregation [3]: Complete inhibition
effect on TNF-α induced TF expression (mRNA) [4]: below baseline levels
Cytotoxicity (CC50) [9]: no measurable toxicity
inhibition at 10 µM [5]: -44%
inhibition at 10 µM [10]: -31%

CC(C)CC(=O)Nc1cccc(NC(=O)c2ccccc2Br)c1 [compound 2]
activity in the endothelial iCa2+ assay (in words) ([11]; EA.hy926 cells): mediocre inhibition
inhibition in the platelet P-selectin assay (in words) [12]: equipotent to ML161
stability in mouse plasma, % remaining [6]: 65%
solubility in water with 1% DMSO [13]: 9 µM

O=C(Nc1cccc(NC(=O)C2CCCC2)c1)c1ccccc1Br [compound 3]
activity in the iCa2+ assay (in words) [7]: moderate inhibition

CCCCNc1cccc(NC(=O)c2ccccc2Br)c1 [compound 5]
activity in the iCa2+ assay (in words) ([11]; as previously reported): very good activity

CCC(C)C(=O)Nc1cccc(NC(=O)c2ccccc2Br)c1 (centres unmarked) [compound 7]
activity in the iCa2+ assay (in words) [7]: weak efficacy

CCC(=O)Nc1cccc(NC(=O)c2ccccc2Br)c1 [compound 8]
activity in the iCa2+ assay (in words) [7]: decreased activity

CCCCC(=O)Nc1cccc(NC(=O)c2ccccc2Br)c1 [compound 10]
activity in the iCa2+ assay (in words) [7]: decreased efficacy and/or potency

C#CCCC(=O)Nc1cccc(NC(=O)c2ccccc2Br)c1 [compound 11]
activity in the iCa2+ assay (in words) [7]: decreased efficacy and/or potency

CCCCOc1cccc(NC(=O)c2ccccc2Br)c1 [compound 24]
activity in the iCa2+ assay (in words) [7]: moderate activity

CN(C)CC(=O)Nc1cccc(NC(=O)c2ccccc2Br)c1 [compound 25]
activity in the iCa2+ assay (in words) [7]: complete loss of activity

CCCN(CCC)c1cccc(NC(=O)c2ccccc2Br)c1 [compound 26]
activity in the iCa2+ assay (in words) [7]: weak activity

COCCNc1cccc(NC(=O)c2ccccc2Br)c1 [compound 27]
activity in the iCa2+ assay (in words) [7]: weak activity

CCCNCc1cccc(NC(=O)c2ccccc2Br)c1 [compound 28]
activity in the iCa2+ assay (in words) [7]: steep drop in efficacy

O=C(Nc1cccc(NC2CCCC2)c1)c1ccccc1Br [compound 29]
activity in the iCa2+ assay (in words) [7]: evidence of activation

O=C(Nc1cccc(N2CCCC2)c1)c1ccccc1Br [compound 30]
activity in the iCa2+ assay (in words) [7]: evidence of activation

O=C(Nc1cccc(NC(=O)C2CCCO2)c1)c1ccccc1Br (centres unmarked) [compound 36]
activity in the iCa2+ assay (in words) [7]: only modest inhibition

O=C(Nc1cccc(NC(=O)C2CCOC2)c1)c1ccccc1Br (centres unmarked) [compound 37]
activity in the iCa2+ assay (in words) [7]: only modest inhibition

O=C(Nc1cccc(NC(=O)c2ccccc2Br)c1)c1cocn1 [compound 39]
activity in the iCa2+ assay (in words) [7]: very good inhibition
inhibition of PAR1 ([7]; selectivity study: parmodulin 10 μM, TFLLRN-NH2 3.16 μM): less than 75%
